The IC50 is the point on the concentration scale where inhibition reaches its midpoint. The inhibition is the relative decrease from the control value, in per cent. Usually half-life stands for the time needed for the level to fall by half in the phase considered. One may read the AUC(0-t) as exposure summed from dosing to a finite time, without extrapolation to infinity. For orientation: Cmax means the maximum level reached in the sampled fluid or tissue.

The target in data set [1] is T1, BCRP (Homo sapiens, UniProt Q9UNQ0).
T1 sequence (Q9UNQ0 1-655): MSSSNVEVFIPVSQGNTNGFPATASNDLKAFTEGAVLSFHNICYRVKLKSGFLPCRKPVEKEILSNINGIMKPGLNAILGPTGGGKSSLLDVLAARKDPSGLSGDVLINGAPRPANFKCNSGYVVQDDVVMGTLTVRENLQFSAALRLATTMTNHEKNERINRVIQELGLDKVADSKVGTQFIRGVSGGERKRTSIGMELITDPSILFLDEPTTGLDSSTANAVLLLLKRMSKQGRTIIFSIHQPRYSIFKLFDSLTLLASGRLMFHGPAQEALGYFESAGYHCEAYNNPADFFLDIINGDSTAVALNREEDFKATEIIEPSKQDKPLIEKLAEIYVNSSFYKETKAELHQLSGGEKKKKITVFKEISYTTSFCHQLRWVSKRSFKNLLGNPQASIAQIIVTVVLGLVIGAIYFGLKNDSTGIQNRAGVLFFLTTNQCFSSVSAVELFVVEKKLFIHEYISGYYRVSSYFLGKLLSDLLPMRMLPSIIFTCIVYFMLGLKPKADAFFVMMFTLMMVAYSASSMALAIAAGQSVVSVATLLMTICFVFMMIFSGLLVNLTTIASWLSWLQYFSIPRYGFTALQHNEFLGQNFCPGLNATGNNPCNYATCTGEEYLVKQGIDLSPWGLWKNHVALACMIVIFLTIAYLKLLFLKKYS
Kind of data set: BCRP inhibition, prazosin accumulation assay in MDCKII-BCRP cells. The settings on record: for IC50: IC50 on BCRP activity, prazosin 5 µM, 20 min, MDCKII-BCRP; for inhibition at 20 min, 2 µM: human, pH 7.4.

The subject of data set [2] is BCRP. The settings on record: cited from earlier work.
Data set [3] has as its system BCRP. The conditions noted are these: read-out: IC50 for BCRP inhibition; cited from earlier work.
In data set [4] the test system is BCRP. The conditions noted are these: amentoflavone 30 mg/kg co-administered with mitoxantrone, rats; cited from earlier work.
The subject of another data set is MDCKII-BCRP cells. Kind of data set: Reversal of BCRP-mediated resistance to SN-38. Format: cell-based, canine. The settings on record: flavonol 5 µM; CC50 in MDCKII-BCRP comparable to mock cells.
For data set [5], the system named is BCRP. The conditions noted are these: cited from earlier work. This is another data set of the same source.
Data set [6] addresses T2, BCRP (Rattus norvegicus, UniProt Q80W57).
T2 sequence (Q80W57 1-657): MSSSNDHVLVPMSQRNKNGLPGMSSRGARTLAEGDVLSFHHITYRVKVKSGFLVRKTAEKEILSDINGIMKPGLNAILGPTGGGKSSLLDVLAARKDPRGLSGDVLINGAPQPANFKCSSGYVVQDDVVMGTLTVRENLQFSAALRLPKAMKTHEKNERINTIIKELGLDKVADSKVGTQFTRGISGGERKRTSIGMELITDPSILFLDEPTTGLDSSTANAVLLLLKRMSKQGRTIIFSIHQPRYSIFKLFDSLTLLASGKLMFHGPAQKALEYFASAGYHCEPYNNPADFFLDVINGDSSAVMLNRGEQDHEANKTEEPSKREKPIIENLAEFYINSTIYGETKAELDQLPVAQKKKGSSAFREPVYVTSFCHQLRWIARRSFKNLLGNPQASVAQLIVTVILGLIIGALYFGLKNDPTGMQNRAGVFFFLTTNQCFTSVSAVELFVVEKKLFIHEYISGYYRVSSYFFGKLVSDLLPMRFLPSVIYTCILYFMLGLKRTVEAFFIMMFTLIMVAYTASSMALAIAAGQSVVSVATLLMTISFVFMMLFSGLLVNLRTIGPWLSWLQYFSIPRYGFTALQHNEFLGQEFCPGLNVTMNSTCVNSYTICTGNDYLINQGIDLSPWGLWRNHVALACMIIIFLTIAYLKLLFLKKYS
Kind of data set: In vivo pharmacokinetic interaction with the BCRP substrate sulfasalazine. Also noted: species or system Sprague-Dawley (SD) rats. The conditions noted are these: rats; for half-life: male, Sprague-Dawley, rat, plasma, po, 2 mg/kg, t1/2 of sulfasalazine; for increase of sulfasalazine AUClast versus sulfasalazine alone / increase of sulfasalazine Cmax versus sulfasalazine alone: flavonol 5 mg/kg co-administered with sulfasalazine 2 mg/kg oral. The method in brief:
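Male SD rats (8 weeks, 250–270 g), acclimatized 1 week and fasted overnight with water, n = 5/group. Oral sulfasalazine 2 mg/kg alone or co-administered with test flavonol 5 mg/kg. Plasma was separated at 4 °C and sulfasalazine measured by LC-MS/MS after methanol precipitation with IS. Noncompartmental analysis: AUClast by trapezoidal rule, Cmax observed. Groups were compared with Student's t-test; mean ± SD.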

Data set [7] in a line: Plasma pharmacokinetics of the flavonols after oral co-administration. In kind it is in vivo, Sprague-Dawley (SD) rats. The settings on record: male, Sprague-Dawley, rat, 5 mg/kg. The method in brief:
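Fasted male SD rats (8 weeks, 250–270 g; n = 5) were dosed orally with test flavonol 5 mg/kg together with sulfasalazine 2 mg/kg. Flavonol in plasma was quantified by LC-MS/MS: methanol/IS protein precipitation, C18 gradient of ammonium formate and formic acid–acetonitrile. Noncompartmental parameters: AUClast by trapezoidal rule, AUCinf by extrapolation, Cmax/Tmax observed, t1/2 from terminal slope; mean ± SD.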

On to `O=c1c(O)c(-c2ccc(O)cc2O)oc2cc(O)cc(O)c12` [compound 31, 3,5,7,2’,4’-Pentahydroxyflavone], for which the IC50 at BCRP [1] was above 10 µM.

`COc1ccc(-c2oc3cc(OC)c(OC)c(OC)c3c(=O)c2OC)cc1OC` [compound no. 54, 3,5,6,7,3’,4’-Hexamethoxyflavone]: on BCRP [1], the IC50 was below 5 µM and the inhibition at 20 min, 2 µM came to 52%.

For the molecule `Cc1c(O)cc(O)c2c(=O)c(O)c(-c3ccc(O)c(O)c3)oc12` [compound 32, 3,5,7,3’,4’-Pentahydroxy-8-methylflavone], on BCRP [1], the IC50 is below 5 µM.

Regarding `CC(C)c1nc(N(C)S(C)(=O)=O)nc(-c2ccc(F)cc2)c1/C=C/[C@@H](O)C[C@@H](O)CC(=O)O` [rosuvastatin, reference compound], the “increase in maximum plasma concentration” value in the data set on BCRP [2] (421CA or 421AA genotypes versus 421CC wild-type homozygous genotype) is recorded as 1.9 fold.

Turning to `O=c1cc(-c2ccc(O)c(-c3c(O)cc(O)c4c(=O)cc(-c5ccc(O)cc5)oc34)c2)oc2cc(O)cc(O)c12` [amentoflavone], in the data set on BCRP [3], the IC50 was around 4 µM. Besides, in the data set with BCRP [4], the “increase of the AUC of mitoxantrone” value was 1.23 fold.

Molecule `O=c1c(O)c(-c2ccccc2)oc2cc(O)ccc12` [compound no. 7, 3,7-Dihydroxyflavone] had a half-maximal inhibitory concentration (IC50) against BCRP [1] below 5 µM.

On BCRP [1], `COc1cc(O)c2c(=O)c(OC)c(-c3ccc(OC)c(OC)c3)oc2c1` [compound 50, 5-Hydroxy-3,7,3’,4’-tetramethoxyflavone] yielded an IC50 below 5 µM. Further, the “reversal of BCRP-mediated resistance to SN-38” value (“reversal” below) in the data set on MDCKII-BCRP cells was “almost completely reversed BCRP-mediated resistance to SN-38”.

For the molecule `COc1ccc2c(=O)c(OC)c(-c3ccc(O)c(OC)c3)oc2c1` [compound no. 43, 4’-Hydroxy-3,7,3’-trimethoxyflavone], on BCRP [1], the IC50 was below 5 µM and the inhibition at 20 min, 2 µM is 45.2%. For the same molecule, in the data set with MDCKII-BCRP cells, the “reversal” value is listed as “almost completely reversed BCRP-mediated resistance to SN-38”.

Regarding `COc1ccc(-c2oc3cc(O)cc(O)c3c(=O)c2OC)cc1O` [compound 48, 5,7,3’-Trihydroxy-3,4’-dimethoxyflavone], on BCRP [1], the IC50 is below 5 µM.

For `O=c1[nH]c(=O)c2c[nH]nc2[nH]1` [oxypurinol], the prolongation of half-life with BCRP [2] (individuals homozygous for the p.Q141K variant) is reported as 1.8 fold.

`COc1cc(Nc2ncc(F)c(Nc3ccc4c(n3)N(COP(=O)(O)O)C(=O)C(C)(C)O4)n2)cc(OC)c1OC` [Fostamatinib]: the “increase of the plasma concentration of rosuvastatin” value in the data set on BCRP [5] was “approximately two-fold”.

With `O=c1c(O)c(-c2ccc(O)c(O)c2)oc2cc(O)cc(O)c12` [compound no. 27, 3,5,7,3’,4’-Pentahydroxyflavone], at BCRP [1], the IC50 is below 5 µM and the inhibition at 20 min, 2 µM was determined as 45.9%.

With `O=c1c(O)c(-c2cccc(O)c2)oc2cc(O)ccc12` [compound 8, 3,7,3’-Trihydroxyflavone], the IC50 at BCRP [1] is below 5 µM. Further, the “reversal” value in the data set on MDCKII-BCRP cells is listed as “almost completely reversed BCRP-mediated resistance to SN-38”.

`COc1ccc2oc(-c3cccc(OC)c3OC)c(OC)c(=O)c2c1` [compound 47, 3,6,2’,3’-Tetramethoxyflavone] returned an IC50 at BCRP [1] above 10 µM.

For the molecule `COc1cc(-c2oc3cc(O)cc(O)c3c(=O)c2O)ccc1O` [compound no. 29, 3,5,7,4’-Tetrahydroxy-3’-methoxyflavone], at BCRP [1], the inhibition at 20 min, 2 µM turned out to be 45.5%.

On to `COc1ccc(-c2oc3cc(OC)c(O)c(OC)c3c(=O)c2OC)cc1O` [compound 52, 6,3’-Dihydroxy-3,5,7,4’-tetramethoxyflavone], for which, on BCRP [1], the IC50 was below 5 µM.

`O=C(O)c1cc(/N=N/c2ccc(S(=O)(=O)Nc3ccccn3)cc2)ccc1O` [Sulfasalazine, sulfasalazine, reference compound]: the half-life is 1.76 ± 0.29 h at BCRP [6] (sulfasalazine 2 mg/kg oral + 3,4’-dimethoxyflavone 5 mg/kg) and 2.34 ± 1.23 h on BCRP [6] (sulfasalazine 2 mg/kg oral + 3,6,3’,4’-tetramethoxyflavone 5 mg/kg).

For the molecule `COc1ccc2oc(-c3ccc(OC)c(OC)c3)c(OC)c(=O)c2c1` [compound no. 46, 3,6,3’,4’-Tetramethoxyflavone], on BCRP [6], the “increase of sulfasalazine AUClast versus sulfasalazine alone” value amounted to 1.74 fold and the “increase of sulfasalazine Cmax versus sulfasalazine alone” value turned out to be 2.02 fold. Moreover, at BCRP [1], the IC50 was below 5 µM and the inhibition at 20 min, 2 µM stood at 49.9%. Moreover, the “reversal” value in the data set with MDCKII-BCRP cells is reported as “almost completely reversed BCRP-mediated resistance to SN-38”. Besides, in data set [7], the AUC(0-t) came to 22.3 ± 1.6 ng·h/mL, the Cmax worked out at 13.3 ± 0.6 ng/mL and the half-life is 2.24 ± 0.17 h.

`COc1ccc(-c2oc3cc(OC)c(OC)c(OC)c3c(=O)c2OC)cc1` [compound 53, 3,5,6,7,4’-Pentamethoxyflavone] displayed a concentration for half-maximal inhibition (IC50) at BCRP [1] below 5 µM.

On to `COc1ccc(-c2oc3ccccc3c(=O)c2OC)cc1` [compound no. 37, 3,4’-Dimethoxyflavone], for which, at BCRP [6], the “increase of sulfasalazine AUClast versus sulfasalazine alone” value is listed as 1.79 fold and the “increase of sulfasalazine Cmax versus sulfasalazine alone” value is recorded as “approximately 1.83 fold”. For the same molecule, in data set [7], the AUC(0-t) was 12.4 ± 5 ng·h/mL, the Cmax is 13.5 ± 8.8 ng/mL and the half-life is 0.54 ± 0.15 h.
